The values that follow come from ChEMBL document CHEMBL1127600, “Mercaptoacyl amino acid inhibitors of atriopeptidase. 1. Structure-activity relationship studies of methionine and S-alkylcysteine derivatives” (J Med Chem, 1994).

By IC50 is commonly meant the concentration that gives 50% inhibition. Higher therefore signals lower potency.

Assay [1] deals with Rattus norvegicus. Briefly: Tested for in vivo Antihypertensive activity in DOCA rat by giving subcutaneous dose of 30 mg/kg. It is filed as functional. The gist of the method: (§1)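 Male Sprague-Dawley rats (100–150 g) had DOCA-Na hypertension induced and were used 17–21 days later if mean BP was >150 mmHg. Rats were not fasted. Mean BP was recorded after 90-min equilibration. Dosing was sc in TRIS buffer (2 mL/kg) or po in 0.4% aqueous methylcellulose (4 mL/kg). The maximum BP fall over 4 h versus vehicle controls was taken, averaged over four or more animals.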

Assay [2] has as its system Rattus norvegicus. Briefly: In vivo potentiation of ANF Induced Hypotension in rat was determined by giving peroral dose of 3 mg/kg. It is filed as functional. The settings on record: route oral.
The test system of assay [3] is Rattus norvegicus. Description: In vivo potentiation of ANF Induced Hypotension in rat was determined by giving peroral dose of 10 mg/kg. It is filed as functional. The settings on record: route oral.
Assay [4] concerns the target T1, Angiotensin-converting enzyme (Oryctolagus cuniculus, UniProt P12822).
T1 sequence (P12822 whole entry): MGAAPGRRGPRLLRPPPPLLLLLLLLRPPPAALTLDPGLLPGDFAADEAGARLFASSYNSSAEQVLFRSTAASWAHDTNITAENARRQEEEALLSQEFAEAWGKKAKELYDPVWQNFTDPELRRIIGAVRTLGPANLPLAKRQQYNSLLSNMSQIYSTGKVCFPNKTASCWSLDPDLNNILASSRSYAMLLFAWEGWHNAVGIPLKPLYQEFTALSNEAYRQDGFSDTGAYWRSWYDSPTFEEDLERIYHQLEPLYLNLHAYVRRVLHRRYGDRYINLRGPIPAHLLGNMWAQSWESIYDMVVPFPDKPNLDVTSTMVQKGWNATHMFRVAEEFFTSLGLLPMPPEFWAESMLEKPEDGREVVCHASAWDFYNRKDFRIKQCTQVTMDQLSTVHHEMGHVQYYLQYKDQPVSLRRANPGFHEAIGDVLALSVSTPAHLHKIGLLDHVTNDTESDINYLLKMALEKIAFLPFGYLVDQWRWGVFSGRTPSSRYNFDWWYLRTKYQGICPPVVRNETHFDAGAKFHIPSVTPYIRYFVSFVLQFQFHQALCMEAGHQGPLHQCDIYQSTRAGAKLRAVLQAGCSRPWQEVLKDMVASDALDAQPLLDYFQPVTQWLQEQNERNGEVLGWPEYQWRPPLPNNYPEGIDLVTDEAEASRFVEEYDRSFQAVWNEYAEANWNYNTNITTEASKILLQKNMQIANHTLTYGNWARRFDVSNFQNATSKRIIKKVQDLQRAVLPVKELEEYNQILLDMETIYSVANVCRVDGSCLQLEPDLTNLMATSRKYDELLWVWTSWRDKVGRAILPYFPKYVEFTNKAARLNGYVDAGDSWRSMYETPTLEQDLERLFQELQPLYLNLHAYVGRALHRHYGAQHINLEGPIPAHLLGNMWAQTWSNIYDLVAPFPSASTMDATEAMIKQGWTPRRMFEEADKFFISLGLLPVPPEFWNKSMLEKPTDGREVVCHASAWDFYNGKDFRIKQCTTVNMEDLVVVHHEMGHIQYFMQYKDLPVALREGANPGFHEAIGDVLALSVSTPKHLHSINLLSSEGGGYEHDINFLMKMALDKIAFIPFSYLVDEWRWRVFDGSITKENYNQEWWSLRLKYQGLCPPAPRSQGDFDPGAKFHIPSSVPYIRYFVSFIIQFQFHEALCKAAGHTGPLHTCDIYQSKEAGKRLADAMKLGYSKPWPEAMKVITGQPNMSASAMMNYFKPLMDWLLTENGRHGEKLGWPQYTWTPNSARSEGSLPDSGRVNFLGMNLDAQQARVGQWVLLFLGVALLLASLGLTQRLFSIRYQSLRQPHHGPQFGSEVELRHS
Description: Tested in vitro for its inhibitory activity against angiotensin converting enzyme.

The subject of assay [5] is Rattus norvegicus. Briefly: Tested for in vivo Antihypertensive activity in DOCA rat by giving peroral dose of 3 mg/kg. The settings on record: route oral. It is filed as functional. The procedure, abridged:
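Male Sprague-Dawley rats (100–150 g at preparation) made DOCA-Na hypertensive, used 17–21 days after induction if mean BP >150 mmHg, nonfasted. Drug given orally as solution or suspension in 0.4% aqueous methylcellulose (4 mL/kg). Mean BP recorded after 90-min equilibration. Value is maximum BP fall over 4 h versus vehicle-treated controls, averaged over four or more animals.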

In a further assay the target is T2, Neprilysin (Oryctolagus cuniculus, UniProt P08049).
T2 sequence (P08049 whole entry): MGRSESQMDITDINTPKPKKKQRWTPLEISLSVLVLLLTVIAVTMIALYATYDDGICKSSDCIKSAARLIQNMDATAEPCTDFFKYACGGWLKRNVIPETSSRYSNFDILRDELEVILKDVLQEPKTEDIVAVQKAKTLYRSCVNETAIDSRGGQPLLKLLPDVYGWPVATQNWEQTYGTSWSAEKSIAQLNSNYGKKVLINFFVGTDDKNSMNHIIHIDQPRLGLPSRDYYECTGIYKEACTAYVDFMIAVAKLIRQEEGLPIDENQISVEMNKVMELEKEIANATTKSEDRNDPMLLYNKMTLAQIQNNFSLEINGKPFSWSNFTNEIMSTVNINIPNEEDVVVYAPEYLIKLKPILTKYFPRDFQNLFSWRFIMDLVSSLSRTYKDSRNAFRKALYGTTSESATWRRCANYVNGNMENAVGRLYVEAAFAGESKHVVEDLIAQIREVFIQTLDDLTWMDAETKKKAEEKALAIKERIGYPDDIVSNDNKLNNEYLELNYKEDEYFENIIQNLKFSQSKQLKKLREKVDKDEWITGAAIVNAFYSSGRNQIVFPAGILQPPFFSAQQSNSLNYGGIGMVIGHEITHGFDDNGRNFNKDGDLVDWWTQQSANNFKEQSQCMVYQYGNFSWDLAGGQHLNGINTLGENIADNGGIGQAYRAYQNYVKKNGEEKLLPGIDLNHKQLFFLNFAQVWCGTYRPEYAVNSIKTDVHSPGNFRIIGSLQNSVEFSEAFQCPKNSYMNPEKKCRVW
Briefly: In vitro inhibitory activity against neutral endopeptidase (NEP). The procedure, abridged:
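Purified rabbit kidney NEP (EC 24.11) was the enzyme source, with [³H]Leu-enkephalin as the substrate.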

Assay [6] has as its system Rattus norvegicus. Description: Tested for in vivo Antihypertensive activity in DOCA rat by giving peroral dose of 3 mg/Kg. It is filed as functional. The gist of the method:
as §1

Assay [7] deals with Rattus norvegicus. Briefly: Tested for in vivo Antihypertensive activity in DOCA rat by giving peroral dose of 10 mg/kg. It is filed as functional. The settings on record: route oral. The procedure, abridged: as §1
In assay [8] the test system is Rattus norvegicus. Briefly: Tested for in vivo Antihypertensive activity in DOCA rat by giving peroral dose of 1 mg/kg. It is filed as functional. Conditions: route oral. The procedure, abridged: as §1
Assay [9] relates to Rattus norvegicus. Description: In vivo potentiation of ANF induced hypotension in rat, following subcutaneous dose of 30 mg/kg. It is filed as functional. The procedure, abridged:
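Conscious male SHR (270–300 g) had caudal artery and jugular vein cannulae placed under ether. After at least 90 min of stabilization, ANF 103-125 or 99-126 was given as an iv bolus at a submaximal dose. 60–90 min later, drug or vehicle (0.2% aqueous methylcellulose with 20% Tris-HCl) was given sc. ANF was repeated 15 min after dosing, and the response was compared with vehicle controls. Values are means of four or more animals.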

The subject of assay [10] is Rattus norvegicus. Briefly: Tested for in vivo Antihypertensive activity in DOCA rat by giving subcutaneous dose of 1 mg/kg. It is filed as functional. The gist of the method:
as §1

For assay [11], the system named is Rattus norvegicus. Briefly: Ttested for in vivo Antihypertensive activity in DOCA rat by giving subcutaneous dose of 0.1 mg/kg. It is filed as functional. The gist of the method:
as §1

Regarding `CSCC[C@@H](NC(=O)[C@H](CSC(=O)c1ccccc1)Cc1ccccc1)C(N)=O`, the Delta blood pressure in the assay with Rattus norvegicus [1] stood at 0 mmHg; in the assay with Rattus norvegicus [2] it was 19 mmHg; with Rattus norvegicus [3], 52 mmHg.

With `CSCC[C@@H](NC(=O)[C@H](CS)CCc1ccccc1)C(=O)O`, the 50% inhibitory concentration (IC50) is more than 1000 nM in [4] and more than 300 nM against Neprilysin. The molecule also gave a Delta blood pressure in the assay with Rattus norvegicus [5] of 6 mmHg.

As for `CCOC(=O)[C@@H](CCSC)NC(=O)[C@@H](CSC(C)=O)Cc1ccccc1C`, the values for the IC50 (in assay [4]; against Neprilysin) were 250 nM and more than 300 nM, respectively. Further, the Delta blood pressure is listed as 48 mmHg with Rattus norvegicus [6], 70 mmHg with Rattus norvegicus [7], 27 mmHg with Rattus norvegicus [8] and 36 mmHg in the assay on Rattus norvegicus [9].

With `CCSC[C@@H](NC(=O)[C@@H](CS)Cc1ccccc1)C(=O)O`, the results for the half-maximal inhibitory concentration (IC50) (in assay [4]; against Neprilysin) were 28 nM and 2.4 nM, respectively. Also, the Delta blood pressure stood at 22 mmHg with Rattus norvegicus [10], 61 mmHg with Rattus norvegicus [7], 21 mmHg with Rattus norvegicus [11] and 19 mmHg in the assay on Rattus norvegicus [9].
